From the EternaBench riboswitch data come the findings set out here.

In the series the test system is MS2 coat protein. The series can be described thus: apparent Kd, MS2 coat protein; higher = weaker binding; RNA-MaP array. In short, it runs like this: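 Apparent Kd is the median of per-cluster binding-curve fits for designed RNAs transcribed from sequenced DNA templates on an Illumina sequencing chip. The RNAs were incubated at room temperature with fluorescently labeled MS2 coat protein at 1.5 nM to 3 μM, with or without input ligand, and designs measured on fewer than 10 clusters were excluded.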

The mark [1] stands for this setting: designed as: ON switch for flavin mononucleotide, no ligand.
[2] abbreviates: ligand present: flavin mononucleotide, designed as: ON switch for flavin mononucleotide.
Setting [3] is: designed as: OFF switch for flavin mononucleotide, no ligand.
[4] abbreviates: ligand present: flavin mononucleotide, designed as: OFF switch for flavin mononucleotide.
[5] abbreviates: designed as: OFF switch for theophylline, no ligand.
The mark [6] stands for this setting: ligand present: theophylline, designed as: OFF switch for theophylline.
[7] abbreviates: designed as: OFF switch for tryptophan, no ligand.
Where [8] appears, read: ligand present: tryptophan, designed as: OFF switch for tryptophan.

By apparent Kd is commonly meant a dissociation constant that holds for the conditions of the assay. For “UGACUGUCGAAAGGAUAUGGUCGCACGCACACAUCAGUGUUUCACAUGAGGAUCACCCAUGUGGUCCAGAAGGUUCAUAAAUAU”, the “apparent Kd” value reads like this: under setting [1], 197 nM; under setting [2], 122 nM.
For “AACAAACAUGAGGAUCACCCAUGUGAGGAUAUCAAGUCCAUACCCUAAGAGGGAGUUUUGAGAAGGCACGUGUA”, the “apparent Kd” value is, setting by setting: under setting [3], 11.2 nM; under setting [4], 15.1 nM.
Consider “UUAAUUCAGUGCCACAUGAGGAUCACCCAUGUCCAUACUCAAAAGGAUAUAUGCGGUUUCUAAGUAUAGAAGGUUUGUACACGA”, for which the “apparent Kd” value runs as follows: under setting [1], 130 nM; under setting [2], 89 nM.
For the sequence “UCAGAUGUGAAGGAUAUUCCGCGAGCAGCUACGGAAGAAGGUCAAACAUGAGGAUCACCCAUGUGUCUCCCGGG”, the “apparent Kd” value was 14.4 nM under setting [3] and 22.4 nM under setting [4].
The like results for “GUUCAACGGUGAGGAUAUUGCAGUACGUACGCACAAGAAGGCACUCCAUAGCACAGGGUGCACAUGAGGAUCACCCAUGUGGUC” were, in that order, 494 nM and 224 nM.
Regarding “CAUGACAUGAGGAUCACCCAUGUAUCCAGUCGAGGACCGGUACGGCCGCCACUCGGUGCCUUCAAAUUUACAGACAGGUGACAGG”, the “apparent Kd” value (designed as: ON switch for tryptophan, no ligand) was determined as 33.7 nM and the “apparent Kd” value (ligand present: tryptophan, designed as: ON switch for tryptophan) came to 22.8 nM.
For “AAUCGCCUGGGUCGCAUCCUUGCUCCGGAUACCAGUCAAUAGUUGGACCCUUGGCAGCCGUAGACAUGAGGAUCACCCAUGUAUA”, the “apparent Kd” value runs as follows: under setting [5], 53.8 nM; under setting [6], 109 nM.
Take “GAACACCAGAAGAAGGGAGACAUGAGGAUCACCCAUGUUUAAAUACGAAAUAAGGUAAAAGCAACACAGGAUAUUCGGCUCUAC”: the “apparent Kd” value was 22.6 nM under setting [1] and 18 nM under setting [2].
The like results for “ACAGCAAACGUAGGAUAUGGGAGAACAUGAGGAUCACCCAUGUGGAAGUACGAGUUCGCUACAUACCAGAAGGACGAAAUCUAC” were, in that order, 156 nM and 35.8 nM.
For “CGGCGACAUGAGGAUCACCCAUGUUAGGAUAUUCAGUUAACUGUGUUUGAUCGUUUGAGAAGAAGGAACGUGAG”, the “apparent Kd” value by setting is: under setting [3], 10.7 nM; under setting [4], 10.2 nM.
“CCUGUGAUCCACAUGAGGAUCACCCAUGUAUAAGUGAUUGACAGAAGGAGAGCAUGCUUGUGAUUCUAGGAUAUGUUUCUCAUA”: the “apparent Kd” value by setting is: under setting [3], 25.2 nM; under setting [4], 25.9 nM.
Turning to “CUACAUGGGCUCGAUACCAGUCAGCUCUCGCGUCUCUCAGACAUGAGGAUCACCCAUGUUGACCCUUGGCAGCGACGAUGUAGGC”, the “apparent Kd” value runs as follows: under setting [5], 79.8 nM; under setting [6], 500 nM.
Regarding “GAUGAGCGCACGGGAAUAAACAUGAGGAUCACCCAUGUCGUUAGAAGGGUAUUCGCCGGGACCAUACAGGAUAUAACGCGUCAC”, the “apparent Kd” value is 25.7 nM under setting [1] and 21 nM under setting [2].
In the case of “UAUGUACAUGAGGAUCACCCAUGUCAGGAUAUCUUCGAUUAGACCAUUAGCGCCGCGGAGAGAAGGGACGUAGA”, the “apparent Kd” value under setting [3] came to 16 nM and the “apparent Kd” value under setting [4] came to 15.1 nM.
With “UUACAACUAAUGGAUACCAGCCGCGUGCUAGUGGUAGCAUACAUGAGGAUCACCCAUGUCGGCCCUUGGCAGCCACGCCCAUGCU”, the “apparent Kd” value under setting [5] stood at 14.5 nM and the “apparent Kd” value under setting [6] was 21.5 nM.
Turning to “GCGCCUCCCAAGGAUAUAACGCGUCUCUAAGGAUUAGAAGGUGGGACAUGAGGAUCACCCAUGUGACUCCUUUA”, the “apparent Kd” value worked out at 7.31 nM under setting [3] and 7.37 nM under setting [4].
With “UGUGACCGCCAUUCUCGCGACAUGAGGAUCACCCAUGUUUCCAGAAGGCUCCAGGCUUGUGCUCGAGAGGAUAUGGGAAGAUUC”, the “apparent Kd” value is, setting by setting: under setting [3], 28.4 nM; under setting [4], 26.5 nM.
The like results for “UUGAAACAUGAGGAUCACCCAUGUCAGGAUAUCUUAACCCACUUACGCGAGUGUAGCCAGAGAAGGGACAGCGG” were, in that order, 12.1 nM and 17.4 nM.
On to “GCACGGGCGAUCGGCACUUUUACUAAUAUACGAGGACCGGUACGGCCGCCACUCGAGCUAAGACAUGAGGAUCACCCAUGUAACG”, for which the “apparent Kd” value runs as follows: under setting [7], 26.2 nM; under setting [8], 49.3 nM.
Take “ACAGAAAAUAGAGGAUAUACAAGAACAUGAGGAUCACCCAUGUAAUAACAAUAUGAUCGGUUCAAGAAGAAGGCUAAACAAAAU”: the “apparent Kd” value runs as follows: under setting [3], 14.2 nM; under setting [4], 12.8 nM.
In the case of “GGGAUCGGAGGAUAUCGGUGGUUUAACAUGAGGAUCACCCAUGUGAAUAAACAAGUGGAGCGAGAAGGCCGGCGCU”, the “apparent Kd” value by setting is: under setting [3], 14.7 nM; under setting [4], 9.97 nM.
Take “AGUGAGGUUCUAGGAUAUCUCCCUCGAGUGCAGCUACAUGAGGAUCACCCAUGUCAUGGGUGUCGAGAGAAGGAGAAGGGCUUA”: the “apparent Kd” value was found to be 74.5 nM under setting [3] and 104 nM under setting [4].
The like results for “CGGUAGUUUUAGAAGGAGCAACCAAGUUUACAUGAGGAUCACCCAUGUGUGAGGAUAUGUUAAGGCUAGGAUAUAAUAGAACCU” were, in that order, 25.4 nM and 23.4 nM.
The like results for “UAUUGCAAUGUGAGGAUAUCUCAAGAAAAGACAAGAGAGAAGGCACAUGAGGAUCACCCAUGUUAGAAACAAAA” were, in that order, 19.3 nM and 110 nM.
The like results for “AGUCGUACCAAGAAGGUACCCGGCUAAUGGUGGUAAGGAUAUUGUACGAACCCUAACAUGAGGAUCACCCAUGUCCACAGUGGG” were, in that order, 53.5 nM and 33 nM.
As to “AUAUUGUUUAUAGGAUAUUACACUAAGGUGACAUGAGGAUCACCCAUGUCCUCAACCACACGACUUAAGAAGGAUAAACGUUGG”, the “apparent Kd” value is, setting by setting: under setting [3], 46.5 nM; under setting [4], 54.9 nM.
The like results for “UAAGCACAUCAGAAGGCGCAUUAGUUGAACUUGCGAGGAUAUGAUCUGUCCUCAUCAACAUGAGGAUCACCCAUGUGUCAGCUC” were, in that order, 37.6 nM and 140 nM.
The corresponding values for “GUCUCUCGCUUAGGAUAUCAGCACGAUUAUCCCUGAGAAGGAAGUGACAGACAUGAGGAUCACCCAUGUAUCCAAGGUUCGAAG” are 15.6 nM and 15 nM.
As to “GGAACAUGAGGAUCACCCAUGUAAUCACGACGAGGACCGGUACGGCCGCCACUCGUAUUCACGCAAGGUAGAGGAAUACGUAGGC”, the “apparent Kd” value under setting [7] worked out at 12.6 nM and the “apparent Kd” value under setting [8] worked out at 13.8 nM.
For “UACAAGCAAGGAUAUACAUGAGGAUCACCCAUGUGGAGAGCCAGCAAAUUCCGGAAAUGUAGAAGGUGCCACAA”, the “apparent Kd” value was found to be 34.4 nM under setting [3] and 32.8 nM under setting [4].
In the case of “UCGCAUUCAGGAUAUACUUAAAGGUGAACUGAUCAUAGCAAACAUGAGGAUCACCCAUGUAGAAGGGAAAUAUC”, the “apparent Kd” value was determined as 99.2 nM under setting [3] and 72.7 nM under setting [4].
As to “UCCUCGUUUACAUGAGGAUCACCCAUGUGCUCGUCUAAACAUUAGGAUAUCGACCCUCUGCGCAUCGAGAAGGAAUACGGCGAG”, the “apparent Kd” value reads like this: under setting [3], 192 nM; under setting [4], 204 nM.
The corresponding values for “GUCUCUAGGACAGGAUAUCUCCUCAGGGAUGCGAGAGAAGGGUCUAUUGACAUGAGGAUCACCCAUGUGGAUCAUGUCUAUGAU” are 378 nM and 352 nM.
Take “UGCUUUUACGGAGGAUAUCUUUGGUCGUUAUGAAGAGAAGGCCGUCCUAACAUGAGGAUCACCCAUGUAUCUCAUUACAGUCUC”: the “apparent Kd” value runs as follows: under setting [1], 22.9 nM; under setting [2], 16.3 nM.
As for “AGCAGAGCCUAGAAGGCAGUGCAGACCGCGCACUGAGGAUAUAGACUUUAAGAUUGUACAUGAGGAUCACCCAUGUUGAGUGGG”, the “apparent Kd” value runs as follows: under setting [3], 563 nM; under setting [4], 450 nM.
Turning to “GCUCUACAGGAGAAGGUCAUAUCAUCGGUUAUUGAAGGAUAUCCUCAAGGGACGCUGAGGCGUACAUGAGGAUCACCCAUGUCC”, the “apparent Kd” value under setting [1] was found to be 84.1 nM and the “apparent Kd” value under setting [2] amounted to 52.2 nM.
Consider “UAACGCCCCUUAGGAUAUCCACGUAACCCCUCCCCCGUAAGUAGAAACAUGAGGAUCACCCAUGUGGAGAAGGAAGUGACCCGC”, for which the “apparent Kd” value is, setting by setting: under setting [3], 20.8 nM; under setting [4], 18.9 nM.
In the case of “UUAUUCCCGGAGGAUAUCGACGUAUUUGGCGCCCGAGAAGGCCGGACAUGAGGAUCACCCAUGUCCCGUGCUCU”, the “apparent Kd” value reads like this: under setting [3], 5.66 nM; under setting [4], 5.82 nM.
On to “GAUAGAUAUGUAAGGAUAUGUGACGCGCUUGAGAAACAGAAGGAACAUGAGGAUCACCCAUGUAGAUGUUGUGA”, for which the “apparent Kd” value runs as follows: under setting [3], 11.2 nM; under setting [4], 9.94 nM.
As to “CGUUACAUAGAGAAGGUUCAUAAGAUCAAAUAACAUGAGGAUCACCCAUGUAUGUAAGCAUGAGGAAAGGAUAUCUACCGCCAG”, the “apparent Kd” value under setting [1] came to 144 nM and the “apparent Kd” value under setting [2] was found to be 70.1 nM.
Take “CUUGUGGCACAGGAUAUUCCGACGUAAUCAAAUGAAGAAGGGUGCACAUGAGGAUCACCCAUGUGUGAACACAA”: the “apparent Kd” value under setting [3] was 12.3 nM and the “apparent Kd” value under setting [4] is 26.8 nM.
The like results for “ACCCUGUGAGGAUAUAUGCGGUUUGAACCAGAUCAGAAAUAAUAGAAGGCACAUGAGGAUCACCCAUGUUUCUC” were, in that order, 27.9 nM and 22.8 nM.
With “UCUAACCUAGGAUAUACAUGCCUUGCGUAGCACAUCCGUUUACAUGAGGAUCACCCAUGUAGAAGGAGGGACGG”, the “apparent Kd” value came out at 6.55 nM under setting [3] and 8.51 nM under setting [4].
For “GCGUGACAUGAGGAUCACCCAUGUAGACUUGUGGAAGGAUAUACGAGAGUUCGAGUUAAGGUAGAAGGUCCCGAUG”, the “apparent Kd” value reads like this: under setting [1], 41.3 nM; under setting [2], 16.3 nM.
On to “CACGUACAUGAGGAUCACCCAUGUAUGUCCGAAACGCGAGUACAGGAUAUGAUAUGGAGAAGUCUUCAGAAGGGUACAAAUCGC”, for which the “apparent Kd” value is, setting by setting: under setting [1], 58.4 nM; under setting [2], 21.6 nM.
The like results for “AUUAAGUCGACAGGAUAUCCGUACUUUGAGUAAGGAGAAGGGUCUACAAAGGUACAUGAGGAUCACCCAUGUGACUUGGCCGUC” were, in that order, 10.1 nM and 7.7 nM.
With “CUCUUAGAAGGAUAUUAAUAAUGUUACAUGAGGAUCACCCAUGUCUCAAUAUGUGACCGUUAAGAAGGUCUAUCGC”, the “apparent Kd” value is, setting by setting: under setting [3], 9.2 nM; under setting [4], 8.16 nM.
